Data as given in ChEMBL document CHEMBL4052595, “Application of Residual Dipolar Couplings and Selective Quantitative NOE to Establish the Structures of Tetranortriterpenoids from Xylocarpus rumphii” (J Nat Prod, 2017).
Active and inactive are the calls of the source.

Tests used:
Type in all cases: functional, cell-based
BT-549 = assay: Growth inhibition of human BT549 cells at 10^-5 M incubated for 48 hrs by sulforhodamine B assay
Summary of the method: (§1)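 Run in the NCI59 one-dose cell-line screen, with each compound tested at a single concentration of 1 × 10−5 M.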

T47D = assay: Growth inhibition of human T47D cells at 10^-5 M incubated for 48 hrs by sulforhodamine B assay
Summary of the method: (§2)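 Tested at a single concentration of 1 × 10−5 M as part of the NCI59 cell-line one-dose screen.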

Hs-578T = assay: Growth inhibition of human Hs 578T cells at 10^-5 M incubated for 48 hrs by sulforhodamine B assay; summary of the method: as §1
MCF7 = assay: Growth inhibition of human MCF7 cells at 10^-5 M incubated for 48 hrs by sulforhodamine B assay; summary of the method: as §1
MDA-MB-231 = assay: Growth inhibition of human MDA-MB-231 cells at 10^-5 M incubated for 48 hrs by sulforhodamine B assay; summary of the method: as §1
DU-145 = assay: Growth inhibition of human DU145 cells at 10^-5 M incubated for 48 hrs by sulforhodamine B assay; summary of the method: as §1
UO-31 = assay: Growth inhibition of human UO31 cells at 10^-5 M incubated for 48 hrs by sulforhodamine B assay; summary of the method: as §2
PC-3 = assay: Growth inhibition of human PC3 cells at 10^-5 M incubated for 48 hrs by sulforhodamine B assay; summary of the method: as §1
SN12C = assay: Growth inhibition of human SN12C cells at 10^-5 M incubated for 48 hrs by sulforhodamine B assay; summary of the method: as §1
TK-10 = assay: Growth inhibition of human TK10 cells at 10^-5 M incubated for 48 hrs by sulforhodamine B assay; summary of the method: as §2
RXF 393 = assay: Growth inhibition of human RXF393 cells at 10^-5 M incubated for 48 hrs by sulforhodamine B assay; summary of the method: as §1
ACHN = assay: Growth inhibition of human ACHN cells at 10^-5 M incubated for 48 hrs by sulforhodamine B assay; summary of the method: as §1
CAKI-1 = assay: Growth inhibition of human Caki1 cells at 10^-5 M incubated for 48 hrs by sulforhodamine B assay; summary of the method: as §1
A498 = assay: Growth inhibition of human A498 cells at 10^-5 M incubated for 48 hrs by sulforhodamine B assay; summary of the method: as §1
786-0 = assay: Growth inhibition of human 786-0 cells at 10^-5 M incubated for 48 hrs by sulforhodamine B assay; summary of the method: as §1
NCI/ADR-RES = assay: Growth inhibition of human NCI/ADR-RES cells at 10^-5 M incubated for 48 hrs by sulforhodamine B assay; summary of the method: as §1
SK-OV-3 = assay: Growth inhibition of human SKOV3 cells at 10^-5 M incubated for 48 hrs by sulforhodamine B assay; summary of the method: as §1
OVCAR-8 = assay: Growth inhibition of human OVCAR8 cells at 10^-5 M incubated for 48 hrs by sulforhodamine B assay; summary of the method: as §1
OVCAR-4 = assay: Growth inhibition of human OVCAR4 cells at 10^-5 M incubated for 48 hrs by sulforhodamine B assay; summary of the method: as §1
OVCAR-5 = assay: Growth inhibition of human OVCAR5 cells at 10^-5 M incubated for 48 hrs by sulforhodamine B assay; summary of the method: as §1
IGROV-1 = assay: Growth inhibition of human IGROV1 cells at 10^-5 M incubated for 48 hrs by sulforhodamine B assay; summary of the method: as §1
OVCAR-3 = assay: Growth inhibition of human OVCAR3 cells at 10^-5 M incubated for 48 hrs by sulforhodamine B assay; summary of the method: as §1
UACC-62 = assay: Growth inhibition of human UACC62 cells at 10^-5 M incubated for 48 hrs by sulforhodamine B assay; summary of the method: as §2
SK-MEL-5 = assay: Growth inhibition of human SK-MEL-5 cells at 10^-5 M incubated for 48 hrs by sulforhodamine B assay; summary of the method: as §1
UACC-257 = assay: Growth inhibition of human UACC257 cells at 10^-5 M incubated for 48 hrs by sulforhodamine B assay; summary of the method: as §2
SK-MEL-28 = assay: Growth inhibition of human SK-MEL-28 cells at 10^-5 M incubated for 48 hrs by sulforhodamine B assay; summary of the method: as §1
MDA-MB-435 = assay: Growth inhibition of human MDA-MB-435 cells at 10^-5 M incubated for 48 hrs by sulforhodamine B assay; summary of the method: as §1
SK-MEL-2 = assay: Growth inhibition of human SK-MEL-2 cells at 10^-5 M incubated for 48 hrs by sulforhodamine B assay; summary of the method: as §1
M14 = assay: Growth inhibition of human M14 cells at 10^-5 M incubated for 48 hrs by sulforhodamine B assay; summary of the method: as §1
U-251 = assay: Growth inhibition of human U251 cells at 10^-5 M incubated for 48 hrs by sulforhodamine B assay; summary of the method: as §2
LOX IMVI = assay: Growth inhibition of human LOXIMVI cells at 10^-5 M incubated for 48 hrs by sulforhodamine B assay; summary of the method: as §1
SNB-19 = assay: Growth inhibition of human SNB19 cells at 10^-5 M incubated for 48 hrs by sulforhodamine B assay; summary of the method: as §1
SNB-75 = assay: Growth inhibition of human SNB75 cells at 10^-5 M incubated for 48 hrs by sulforhodamine B assay; summary of the method: as §1
SF-539 = assay: Growth inhibition of human SF539 cells at 10^-5 M incubated for 48 hrs by sulforhodamine B assay; summary of the method: as §1
SF-268 = assay: Growth inhibition of human SF268 cells at 10^-5 M incubated for 48 hrs by sulforhodamine B assay; summary of the method: as §1
SF-295 = assay: Growth inhibition of human SF295 cells at 10^-5 M incubated for 48 hrs by sulforhodamine B assay; summary of the method: as §1
SW-620 = assay: Growth inhibition of human SW620 cells at 10^-5 M incubated for 48 hrs by sulforhodamine B assay; summary of the method: as §2
HT-29 = assay: Growth inhibition of human HT-29 cells at 10^-5 M incubated for 48 hrs by sulforhodamine B assay; summary of the method: as §1
KM12 = assay: Growth inhibition of human KM12 cells at 10^-5 M incubated for 48 hrs by sulforhodamine B assay; summary of the method: as §1
HCT-116 = assay: Growth inhibition of human HCT116 cells at 10^-5 M incubated for 48 hrs by sulforhodamine B assay; summary of the method: as §1
HCT-15 = assay: Growth inhibition of human HCT15 cells at 10^-5 M incubated for 48 hrs by sulforhodamine B assay; summary of the method: as §1
HCC 2998 = assay: Growth inhibition of human HCC2998 cells at 10^-5 M incubated for 48 hrs by sulforhodamine B assay; summary of the method: as §1
NCI-H522 = assay: Growth inhibition of human NCI-H522 cells at 10^-5 M incubated for 48 hrs by sulforhodamine B assay; summary of the method: as §1
COLO 205 = assay: Growth inhibition of human COLO205 cells at 10^-5 M incubated for 48 hrs by sulforhodamine B assay; summary of the method: as §1
NCI-H460 = assay: Growth inhibition of human NCI-H460 cells at 10^-5 M incubated for 48 hrs by sulforhodamine B assay; summary of the method: as §1
NCI-H23 = assay: Growth inhibition of human NCI-H23 cells at 10^-5 M incubated for 48 hrs by sulforhodamine B assay; summary of the method: as §1
NCI-H322M = assay: Growth inhibition of human NCI-H322M cells at 10^-5 M incubated for 48 hrs by sulforhodamine B assay; summary of the method: as §1
NCI-H226 = assay: Growth inhibition of human NCI-H226 cells at 10^-5 M incubated for 48 hrs by sulforhodamine B assay; summary of the method: as §1
HOP-62 = assay: Growth inhibition of human HOP62 cells at 10^-5 M incubated for 48 hrs by sulforhodamine B assay; summary of the method: as §1
HOP-92 = assay: Growth inhibition of human HOP92 cells at 10^-5 M incubated for 48 hrs by sulforhodamine B assay; summary of the method: as §1
A549 = assay: Growth inhibition of human A549/ATCC cells at 10^-5 M incubated for 48 hrs by sulforhodamine B assay; summary of the method: as §1
EKVX = assay: Growth inhibition of human EKVX cells at 10^-5 M incubated for 48 hrs by sulforhodamine B assay; summary of the method: as §1
SR = assay: Growth inhibition of human SR cells at 10^-5 M incubated for 48 hrs by sulforhodamine B assay; summary of the method: as §1
MOLT-4 = assay: Growth inhibition of human MOLT4 cells at 10^-5 M incubated for 48 hrs by sulforhodamine B assay; summary of the method: as §1
RPMI-8226 = assay: Growth inhibition of human RPMI8226 cells at 10^-5 M incubated for 48 hrs by sulforhodamine B assay; summary of the method: as §1
K562 = assay: Growth inhibition of human K562 cells at 10^-5 M incubated for 48 hrs by sulforhodamine B assay; summary of the method: as §1
CCRF-CEM = assay: Growth inhibition of human CCRF-CEM cells at 10^-5 M incubated for 48 hrs by sulforhodamine B assay; summary of the method: as §1
HL-60(TB) = assay: Growth inhibition of human HL-60(TB) cells at 10^-5 M incubated for 48 hrs by sulforhodamine B assay
Summary of the method: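 Run in the NCI59 cell-line one-dose screen, with each compound tested at a single concentration of 1 × 10−5 M.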

Measured: growth inhibition (GI)

COC(=O)C[C@H]1[C@@]2(C)C[C@@]34O[C@@]5(C)O[C@]6([C@@H]7CC(=O)O[C@@H](c8ccoc8)[C@]7(C)CC[C@]6(O5)[C@@]13C)[C@@H](OC(C)=O)[C@@]4(OC(C)=O)[C@H]2OC(C)=O
inactive: all assays above
